Consider 40 molecules from ChEMBL document CHEMBL1123923, “Steroidal silicon side-chain analogues as potential antifertility agents” (1987).

The target of assay [1] is Estrogen receptor (Rattus norvegicus) (UniProt P06211+Q62986).
Assay [2] is filed under the species Rattus norvegicus. The experiment in a line: Antifertility activity measured as minimum protective dose for prevention of pregnancy in rats. The arrangement: unit not given here. In kind it is functional. Put shortly:
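Oral dosing in adult cycling female rats selected in the proestrous phase, 10 animals per dose, with treatment starting on the day of proestrus.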

The species entered for assay [3] is Rattus norvegicus. The experiment in a line: Separation of antifertility from estrogenic activity in rats was measured. In kind it is functional.

On to `C[C@]12CC[C@@H]3c4ccc(O)cc4CC[C@H]3[C@@H]1CC[C@@]2(O)/C=C/[Si](C)(C)C`, for which, in assay [1], the Estrogenic potency turned out to be 0.2. In the assay filed under Rattus norvegicus [2], the Antifertility potency turned out to be 0.
Regarding `C#C[Si](C#C[C@]1(O)CC[C@H]2[C@@H]3CCc4cc(O)ccc4[C@H]3CC[C@@]21C)(CC)CC`, the Separation in the assay filed under Rattus norvegicus [3] worked out at 16. Moreover, the Estrogenic potency in assay [1] turned out to be 37. For the same molecule, in the assay filed under Rattus norvegicus [2], the Antifertility potency turned out to be 600.
In turn, `CC[Si](/C=C\[C@]1(O)CC[C@H]2[C@@H]3CCc4cc(O)ccc4[C@H]3CC[C@@]21C)(CC)CC` yielded a Separation in the assay listed under Rattus norvegicus [3] of 20. The molecule further showed an Estrogenic potency in assay [1] of 0.5. The same molecule registered an Antifertility potency in the assay listed under Rattus norvegicus [2] of 10.
Molecule `CC[Si](C#C[C@]1(O)CC[C@H]2[C@@H]3CCc4cc(O)ccc4[C@H]3CC[C@@]21C)(CC)c1ccccc1` had a Separation in the assay filed under Rattus norvegicus [3] of 10. In addition, the Estrogenic potency in assay [1] was determined as 17. Besides, in the assay filed under Rattus norvegicus [2], the Antifertility potency was 150.
The molecule `C=C([C@]1(O)CC[C@H]2[C@@H]3CCc4cc(O)ccc4[C@H]3CC[C@@]21C)[Si](CCC)(CCC)CCC` gave a Separation in the assay filed under Rattus norvegicus [3] of 4. Also, in assay [1], the Estrogenic potency amounted to 0.5. Besides, the Antifertility potency in the assay listed under Rattus norvegicus [2] worked out at 2.
As to `C#C[C@]1(O)CC[C@H]2[C@@H]3CCc4cc(O)ccc4[C@H]3CC[C@@]21C` [ETHINYL ESTRADIOL], the Antifertility potency in the assay listed under Rattus norvegicus [2] was found to be 100.
With `CCCC[Si](C#C[C@]1(O)CC[C@H]2[C@@H]3CCc4cc(O)cc(C(C)=O)c4[C@H]3CC[C@@]21C)(CCCC)CCCC`, the Estrogenic potency in assay [1] is 4. The molecule also had an Antifertility potency in the assay listed under Rattus norvegicus [2] of 0.
In the assay filed under Rattus norvegicus [3], `C[C@]12CC[C@@H]3c4ccc(O)cc4CC[C@H]3[C@@H]1CC[C@@]2(O)C#C[Si]1(C)CCCCC1` yielded a Separation of 10. In assay [1], this molecule returned an Estrogenic potency of 25. The molecule further displayed an Antifertility potency in the assay filed under Rattus norvegicus [2] of 250.
In assay [1], `CCCC(=O)Oc1ccc2c(c1)CC[C@@H]1[C@@H]2CC[C@@]2(C)[C@H]1CC[C@]2(C#C[Si](CC)(CC)CC)OC(=O)CCC` returned an Estrogenic potency of 4. In the assay listed under Rattus norvegicus [2], this molecule displayed an Antifertility potency of 40.
Turning to `C=C([C@]1(O)CC[C@H]2[C@@H]3CCc4cc(O)ccc4[C@H]3CC[C@@]21C)[Si](C)(C)C`, in the assay listed under Rattus norvegicus [3], the Separation is 5. This molecule showed an Estrogenic potency in assay [1] of 0.4. In addition, the Antifertility potency in the assay listed under Rattus norvegicus [2] came out at 2.
Molecule `CCC(C)[Si](C)(C)C#C[C@]1(O)CC[C@H]2[C@@H]3CCc4cc(O)ccc4[C@H]3CC[C@@]21C` (stereo partly specified) had a Separation in the assay listed under Rattus norvegicus [3] of 15. In assay [1], this molecule registered an Estrogenic potency of 20. Moreover, the Antifertility potency in the assay filed under Rattus norvegicus [2] is listed as 300.
In the same order, the values of `C[C@]12CC[C@@H]3c4ccc(O)cc4CC[C@H]3[C@@H]1CC[C@@]2(O)C#C[Si](C)(C)CCl` are 9, 17 and 150.
On the same counts, the results for `CC[Si]1(C#C[C@]2(O)CC[C@H]3[C@@H]4CCc5cc(O)ccc5[C@H]4CC[C@@]32C)CCCCC1` are 2.4, 85 and 200.
In the case of `CCC[Si](C=C[C@]1(O)CC[C@H]2[C@@H]3CCc4cc(O)ccc4[C@H]3CC[C@@]21C)(CCC)CCC`, in assay [1], the Estrogenic potency stood at 0.05. The same molecule had an Antifertility potency in the assay filed under Rattus norvegicus [2] of 0.
As to `CC[Si](C#C[C@]1(O)CC[C@H]2[C@@H]3CCc4cc(O)ccc4[C@H]3CC[C@@]21C)(CC)CC`, the Separation in the assay filed under Rattus norvegicus [3] was 16. The same molecule registered an Estrogenic potency in assay [1] of 37. In the assay filed under Rattus norvegicus [2], this molecule returned an Antifertility potency of 600.
In the same order, the values of `CC[SiH](C#C[C@]1(O)CC[C@H]2[C@@H]3CCc4cc(O)ccc4[C@H]3CC[C@@]21C)CC` are 21, 29 and 600.
In assay [1], `CCCC(=O)Oc1ccc2c(c1)CC[C@@H]1[C@@H]2CC[C@@]2(C)[C@H]1CC[C@@]2(O)C#C[Si](CC)(CC)CC` returned an Estrogenic potency of 35. This molecule also yielded an Antifertility potency in the assay filed under Rattus norvegicus [2] of 300.
The molecule `CCCCCC[Si](C#C[C@]1(O)CC[C@H]2[C@@H]3CCc4cc(O)ccc4[C@H]3CC[C@@]21C)(CC)CC` had a Separation in the assay listed under Rattus norvegicus [3] of 3. The same molecule yielded an Estrogenic potency in assay [1] of 5.2. For the same molecule, in the assay listed under Rattus norvegicus [2], the Antifertility potency came out at 15.
The molecule `C[C@]12CC[C@@H]3c4ccc(O)cc4CC[C@H]3[C@@H]1CC[C@@]2(O)C#C[Si](C)(C)c1ccccc1` gave a Separation in the assay filed under Rattus norvegicus [3] of 4.7. The Estrogenic potency in assay [1] was found to be 7. Further, in the assay listed under Rattus norvegicus [2], the Antifertility potency worked out at 33.
On the same counts, the results for `CC[Si](/C=C/[C@]1(O)CC[C@H]2[C@@H]3CCc4cc(O)ccc4[C@H]3CC[C@@]21C)(CC)CC` are 30, 0.04 and 1.31.
In the same order, the values of `C=CC[Si](C#C[C@]1(O)CC[C@H]2[C@@H]3CCc4cc(O)ccc4[C@H]3CC[C@@]21C)(CC)CC` are 7, 44 and 300.
On the same counts, the results for `C=CC[Si](C)(C)C#C[C@]1(O)CC[C@H]2[C@@H]3CCc4cc(O)ccc4[C@H]3CC[C@@]21C` are 10, 24 and 250.
As to `CC[Si](O)(C#C[C@]1(O)CC[C@H]2[C@@H]3CCc4cc(O)ccc4[C@H]3CC[C@@]21C)CC`, the Separation in the assay filed under Rattus norvegicus [3] was 27. In assay [1], this molecule showed an Estrogenic potency of 11. Further, the Antifertility potency in the assay filed under Rattus norvegicus [2] is on record as 300.
On the same counts, the results for `CC[Si](C)(C#C[C@]1(O)CC[C@H]2[C@@H]3CCc4cc(O)ccc4[C@H]3CC[C@@]21C)CC` are 15, 40 and 600.
Turning to `CCCC[Si](C)(C)C#C[C@]1(O)CC[C@H]2[C@@H]3CCc4cc(O)ccc4[C@H]3CC[C@@]21C`, the Separation in the assay filed under Rattus norvegicus [3] was determined as 15. The Estrogenic potency in assay [1] turned out to be 20. Further, in the assay listed under Rattus norvegicus [2], the Antifertility potency was determined as 300.
In the same order, the values of `CC[Si](C#C[C@]1(O)CC[C@H]2[C@@H]3CCc4cc(O)ccc4[C@H]3CC[C@@]21C)(CC)C(C)(C)C` are 10, 31 and 300.
Take `CC(C)(C)[Si](C)(C)C#C[C@]1(O)CC[C@H]2[C@@H]3CCc4cc(O)ccc4[C@H]3CC[C@@]21C`: the Separation in the assay filed under Rattus norvegicus [3] was determined as 30. This molecule also yielded an Estrogenic potency in assay [1] of 20. The same molecule showed an Antifertility potency in the assay filed under Rattus norvegicus [2] of 600.
In the same order, the values of `CC[Si](C#C[C@]1(O)CC[C@H]2[C@@H]3CCc4cc(O)ccc4[C@H]3CC[C@@]21C)(CC)C(C)C` are 10, 30 and 300.
In the same order, the values of `CC[Si]1(C#C[C@]2(O)CC[C@H]3[C@@H]4CCc5cc(O)ccc5[C@H]4CC[C@@]32C)CCCC1` are 4.2, 120 and 500.
On the same counts, the results for `C[C@]12CC[C@@H]3c4ccc(O)cc4CC[C@H]3[C@@H]1CC[C@@]2(O)C#C[Si](C)(C)C` are 4.7, 7 and 33.
Consider `C[C@]12CC[C@@H]3c4ccc(O)cc4CC[C@H]3[C@@H]1CC[C@@]2(O)/C=C\[Si](C)(C)C`, for which, in the assay listed under Rattus norvegicus [3], the Separation came out at 10. Moreover, in assay [1], the Estrogenic potency amounted to 0.5. The Antifertility potency in the assay listed under Rattus norvegicus [2] is recorded as 5.
In the same order, the values of `C=C([C@]1(O)CC[C@H]2[C@@H]3CCc4cc(O)ccc4[C@H]3CC[C@@]21C)[Si](CC)(CC)CC` are 8, 0.5 and 4.
As for `CC[Si](C#C[C@]1(O)CC[C@H]2[C@@H]3CCc4cc(O)ccc4[C@H]3CC[C@@]21C)(C#C[C@]1(O)CC[C@H]2[C@@H]3CCc4cc(O)ccc4[C@H]3CC[C@@]21C)CC`, the Estrogenic potency in assay [1] is 8. Also, the Antifertility potency in the assay filed under Rattus norvegicus [2] worked out at 0.
Turning to `CC(Cl)[Si](C)(C)C#C[C@]1(O)CC[C@H]2[C@@H]3CCc4cc(O)ccc4[C@H]3CC[C@@]21C` (stereo partly specified), the Separation in the assay filed under Rattus norvegicus [3] is recorded as 7. The molecule further had an Estrogenic potency in assay [1] of 45. In the assay listed under Rattus norvegicus [2], this molecule returned an Antifertility potency of 300.
The molecule `C[C@]12CC[C@@H]3c4ccc(O)cc4CC[C@H]3[C@@H]1CC[C@@]2(O)C#C[Si](C)(C)C(Cl)Cl` yielded a Separation in the assay listed under Rattus norvegicus [3] of 17. Besides, the Estrogenic potency in assay [1] was determined as 18. In the assay filed under Rattus norvegicus [2], this molecule came in with an Antifertility potency of 300.
As to `CC[Si](C#C[C@]1(O)CC[C@H]2[C@@H]3CCc4cc(OC5CCCC5)ccc4[C@H]3CC[C@@]21C)(CC)CC`, the Estrogenic potency in assay [1] was 24. The molecule also returned an Antifertility potency in the assay filed under Rattus norvegicus [2] of 300.
In the same order, the values of `C[C@]12CC[C@@H]3c4ccc(O)cc4CC[C@H]3[C@@H]1CC[C@@]2(O)C#C[Si](c1ccccc1)(c1ccccc1)c1ccccc1` are 0.5 and 0.
`CC[Si](C#C[C@]1(OC(=O)n2ccnc2)CC[C@H]2[C@@H]3CCc4cc(OC)ccc4[C@H]3CC[C@@]21C)(CC)CC`: the Estrogenic potency in assay [1] stood at 3.
`CC[Si](C#C[C@]1(O)CC[C@H]2[C@@H]3CCc4cc(OC(C)=O)ccc4[C@H]3CC[C@@]21C)(CC)CC` yielded an Estrogenic potency in assay [1] of 34. The molecule further gave an Antifertility potency in the assay filed under Rattus norvegicus [2] of 600.
On the same counts, the results for `CCCC[Si](C#C[C@]1(O)CC[C@H]2[C@@H]3CCc4cc(O)ccc4[C@H]3CC[C@@]21C)(CCCC)CCCC` are 2.5 and 0.
